The record followed here is ChEMBL document CHEMBL3526048, “In vitro metabolism of rivoglitazone, a novel peroxisome proliferator-activated receptor γ agonist, in rat, monkey, and human liver microsomes and freshly isolated hepatocytes” (Drug Metab Dispos, 2011).

The target of data set [1] is T1, Cytochrome P450 1A2 (Homo sapiens, UniProt P05177).
T1 sequence (P05177 whole entry): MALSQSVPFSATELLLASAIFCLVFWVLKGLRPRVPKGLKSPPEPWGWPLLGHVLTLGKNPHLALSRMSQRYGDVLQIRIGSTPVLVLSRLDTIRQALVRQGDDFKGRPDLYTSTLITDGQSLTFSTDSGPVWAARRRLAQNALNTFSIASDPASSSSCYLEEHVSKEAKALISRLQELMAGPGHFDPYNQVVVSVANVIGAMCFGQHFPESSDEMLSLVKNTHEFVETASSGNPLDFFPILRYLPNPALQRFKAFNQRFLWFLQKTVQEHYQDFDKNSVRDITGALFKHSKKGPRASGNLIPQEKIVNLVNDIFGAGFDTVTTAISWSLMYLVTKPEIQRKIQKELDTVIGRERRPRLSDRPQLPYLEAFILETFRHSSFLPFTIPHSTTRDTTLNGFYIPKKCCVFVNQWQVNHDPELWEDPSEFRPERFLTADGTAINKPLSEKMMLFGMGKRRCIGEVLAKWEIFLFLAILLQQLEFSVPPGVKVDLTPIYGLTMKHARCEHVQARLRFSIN
As to the kind of experiment: Activity of human CYP1A2 expressed in microsomes isolated from baculovirus infected insect cell assessed as enzyme-mediated 3-(4-((6-methoxy-1-methyl-1H-benzo[d]imidazol-2-yl)methoxy)phenyl)-2-(methylthio)propanamide formation at 20 uM after 2 hrs by radio-HPLC/LC-MS/MS analysis in presence of NADPH-generating system/SAM. It is filed as ADME.

The nature of data set [2]: Drug metabolism in human hepatocytes assessed as formation of (2S,3S,4S,5R,6R)-3,4,5-trihydroxy-6-(5-(4-((6-methoxy-1-methyl-1H-benzo[d]imidazol-2-yl)methoxy)benzyl)-2,4-dioxothiazolidin-3-yl)tetrahydro-2H-pyran-2-carboxylic acid at 30 uM after 3 hrs by radio-HPLC/LC-MS/MS analysis in presence of UDPGA and UDPGA/SAM. It is filed as ADME, cell-based, Hepatocyte.
For data set [3], the target named is Cytochrome P450 2C19 (Homo sapiens, UniProt P33261). As to the kind of experiment: Activity of human CYP2C19 expressed in microsomes isolated from baculovirus infected insect cell assessed as enzyme-mediated 2-hydroxy-3-(4-((6-methoxy-1-methyl-1H-benzo[d]imidazol-2-yl)methoxy)phenyl)propanamide formation at 20 uM after 2 hrs by radio-HPLC/LC-MS/MS analysis in presence of NADPH-generating system and NADPH-generating system/SAM. It is filed as ADME. Summed up: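 Baculovirus/insect-cell microsomes expressing single human CYPs, 1 mg/ml protein, with 50 mM potassium phosphate (pH 7.4) or 100 mM Tris-HCl (pH 7.5). NADPH-generating system: 2 mM NADP⁺, 20 mM glucose 6-phosphate, 2 units/ml G6PDH, 10 mM MgCl₂. [¹⁴C]rivoglitazone at 20 μM, 2 h at 37°C with shaking. Control used insect-cell control supersomes. Stopped with acetonitrile; supernatant concentrated under nitrogen; metabolites analysed by radio-HPLC, LC-MS and LC-MS/MS.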
Chain of Cytochrome P450 2C19 (P33261 whole entry): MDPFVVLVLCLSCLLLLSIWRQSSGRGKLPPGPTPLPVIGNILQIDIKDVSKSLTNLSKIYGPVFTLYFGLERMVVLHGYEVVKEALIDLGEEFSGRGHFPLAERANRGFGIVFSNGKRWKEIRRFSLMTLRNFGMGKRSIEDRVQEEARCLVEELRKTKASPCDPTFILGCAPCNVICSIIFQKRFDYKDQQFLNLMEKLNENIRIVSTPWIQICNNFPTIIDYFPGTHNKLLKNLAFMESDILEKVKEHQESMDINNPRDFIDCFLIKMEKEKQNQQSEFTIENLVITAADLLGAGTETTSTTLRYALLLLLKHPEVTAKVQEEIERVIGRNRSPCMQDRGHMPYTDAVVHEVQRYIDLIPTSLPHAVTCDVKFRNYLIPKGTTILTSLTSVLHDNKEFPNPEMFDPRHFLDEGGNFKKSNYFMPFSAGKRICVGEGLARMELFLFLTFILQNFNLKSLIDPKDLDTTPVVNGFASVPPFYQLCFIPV

A short description of data set [4]: Drug metabolism in monkey hepatocytes assessed as formation of 5-hydroxy-5-(4-((6-methoxy-1-methyl-1H-benzo[d]imidazol-2-yl)methoxy)benzyl)thiazolidine-2,4-dione at 30 uM after 3 hrs by radio-HPLC/LC-MS/MS analysis in presence of NADPH-generating system and NADPH-generating system/SAM. As to conditions: cynomolgus monkey.
Data set [5] deals with T2, UDP-glucuronosyltransferase 2B7 (Homo sapiens, UniProt P16662).
T2 sequence (P16662 whole entry): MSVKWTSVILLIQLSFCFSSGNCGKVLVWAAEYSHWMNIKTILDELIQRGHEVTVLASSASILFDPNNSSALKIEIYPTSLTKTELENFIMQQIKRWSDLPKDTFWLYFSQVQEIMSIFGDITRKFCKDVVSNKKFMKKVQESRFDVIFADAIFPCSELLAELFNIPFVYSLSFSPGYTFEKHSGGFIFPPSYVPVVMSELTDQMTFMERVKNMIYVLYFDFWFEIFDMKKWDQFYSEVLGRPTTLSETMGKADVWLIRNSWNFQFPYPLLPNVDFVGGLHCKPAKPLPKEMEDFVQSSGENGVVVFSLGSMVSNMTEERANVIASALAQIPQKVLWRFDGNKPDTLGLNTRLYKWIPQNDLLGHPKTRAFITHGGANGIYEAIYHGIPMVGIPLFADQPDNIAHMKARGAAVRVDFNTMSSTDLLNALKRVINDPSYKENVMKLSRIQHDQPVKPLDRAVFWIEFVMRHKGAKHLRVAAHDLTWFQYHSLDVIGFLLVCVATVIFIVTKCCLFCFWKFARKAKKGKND
As to the kind of experiment: Activity of human UGT2B7 expressed in microsomes isolated from baculovirus infected insect cell assessed as enzyme-mediated (2S,3S,4S,5R,6R)-6-((1-carboxy-2-(4-((6-methoxy-1-methyl-1H-benzo[d]imidazol-2-yl)methoxy)phenyl)ethylthio)carbonylamino)-3,4,5-trihydroxytetrahydro-2H-pyran-2-carboxylic acid formation at 20 uM after 4 hrs by radio-HPLC/LC-MS/MS analysis in presence of NADPH-generating system/SAM. In kind it is ADME.

The target in data set [6] is T3, UDP-glucuronosyltransferase 1A3 (Homo sapiens, UniProt P35503).
T3 sequence (P35503 whole entry): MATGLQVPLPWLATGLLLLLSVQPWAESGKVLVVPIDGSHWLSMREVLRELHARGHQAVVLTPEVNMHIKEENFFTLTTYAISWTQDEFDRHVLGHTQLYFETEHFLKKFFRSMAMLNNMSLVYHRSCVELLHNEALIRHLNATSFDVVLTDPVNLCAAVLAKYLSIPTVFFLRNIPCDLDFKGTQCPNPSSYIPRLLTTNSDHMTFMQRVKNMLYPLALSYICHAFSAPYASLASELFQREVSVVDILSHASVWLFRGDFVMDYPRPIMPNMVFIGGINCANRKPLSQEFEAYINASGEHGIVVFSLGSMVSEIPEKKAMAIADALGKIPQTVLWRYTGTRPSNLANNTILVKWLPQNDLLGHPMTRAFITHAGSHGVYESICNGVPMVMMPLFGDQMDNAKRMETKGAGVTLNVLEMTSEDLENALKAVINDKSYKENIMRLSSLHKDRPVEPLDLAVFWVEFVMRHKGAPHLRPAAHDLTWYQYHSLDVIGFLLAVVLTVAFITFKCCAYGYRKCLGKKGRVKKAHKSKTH
As to the kind of experiment: Activity of human UGT1A3 expressed in microsomes isolated from baculovirus infected insect cell assessed as enzyme-mediated 2-amino-3-((1-carboxy-2-(4-((6-methoxy-1-methyl-1H-benzo[d]imidazol-2-yl)methoxy)phenyl)ethyl)disulfanyl)propanoic acid formation at 20 uM after 4 hrs by radio-HPLC/LC-MS/MS analysis in presence of UDPGA and UDPGA/SAM. It is filed as ADME. Summed up:
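Alamethicin (50 μg/mg protein, 15 min on ice) pretreated expressed human UGT microsomes (1 mg/ml protein) from baculovirus-infected insect cells. Incubation with [¹⁴C]rivoglitazone (20 μM) in 100 mM Tris-HCl (pH 7.5) with 10 mM MgCl₂, started by 5 mM UDPGA, 4 h at 37°C with shaking. UGT insect-cell control supersomes were run alongside. Acetonitrile stop, concentrated supernatant analysed by radio-HPLC, LC-MS and LC-MS/MS.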

In the case of `COc1ccc2nc(COc3ccc(C[14CH]4SC(=O)NC4=O)cc3)n(C)c2c1.Cl` (racemic), the Drug metabolism result in data set [1] is “metabolite_not_detected”; in data set [2], “metabolite_detected”; in data set [3] it was “metabolite_detected”; in data set [4], “metabolite_detected”; in data set [5], “metabolite_detected”; in data set [6], “metabolite_not_detected”.
